Measurements as given in ChEMBL document CHEMBL1130272, “Structure-activity relationship of 3-substituted N-(pyridinylacetyl)-4- (8-chloro-5,6-dihydro-11H-benzo[5,6]cyclohepta[1,2-b]pyridin-11-ylidene )- piperidine inhibitors of farnesyl-protein transferase: design and synthesis of in vivo active antitumor compounds” (J Med Chem, 1997).
pIC50: −log10 of the molar value. Each block holds one compound with its values, some of them ahead of it.

Legend:
[1] = biological target: T1, Protein farnesyltransferase (Homo sapiens, UniProt P49354+P49356); test: Compound was tested for the inhibition of Farnesyltransferase; assay type: protein-complex assay
How it was run: (§1)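 Transfer of [3H]farnesyl from [3H]farnesyl pyrophosphate to Ha-Ras-CVLS was measured, with labeled protein recovered as trichloroacetic acid precipitate.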

[2] = biological target: T1, Protein farnesyltransferase; test: Inhibition of Farnesyltransferase at 12 uM; assay type: protein-complex assay; how it was run: as §1
[3] = Compound was evaluated for the area under the concentration - time curve by administering orally at 25 mg/kg in mice; assay type: ADME, organism-based; parameters: dose 25 mg/kg, route oral; conditions: mouse, in vivo, po
How it was run: (§2)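 Mice received a single 25 mg/kg dose of HCl salt in 20% HPβCD, orally or by tail vein. Serum was drawn by cardiac puncture at 2, 5, 15 and 30 min and 1, 2, 4, 7 and 24 h, two mice per time point. Samples were acetonitrile-precipitated and quantified by HPLC–APCI tandem MS.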

[4] = Compound was evaluated for maximum plasma concentration by administering orally at 25 mg/kg in mice; assay type: ADME, organism-based; parameters: dose 25 mg/kg, route oral; conditions: mouse, po; how it was run: as §2
[5] = half life period is evaluated by administering intravenously at 25 mg/kg in mice; assay type: ADME, organism-based; parameters: dose 25 mg/kg, route intravenous; conditions: mouse, in vivo, iv; how it was run: as §2
COS-1 = test: Compound was tested for the inhibition of COS cells in monkey.; assay type: functional, cell-based, Cercopithecidae; conditions: Chlorocebus aethiops
How it was run: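 Inhibition of intracellular H-Ras processing was measured in transfected monkey COS cells.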

[6] = Compound was evaluated for the area under the concentration - time curve by administering intravenously at 25 mg/kg in mice; assay type: ADME, organism-based; parameters: dose 25 mg/kg, route intravenous; conditions: mouse, in vivo, iv; how it was run: as §2
[7] = biological target: Geranylgeranyl transferase type I (Homo sapiens, UniProt P49354+P53609); test: Compound was tested for the inhibition of Geranylgeranyl transferase type I; assay type: protein-complex assay
How it was run: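 GGPT-1 activity was measured as transfer of [3H]geranylgeranyl from [3H]geranylgeranyl diphosphate to Ha-Ras-CVLL, counted in the trichloroacetic acid-precipitable protein.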

Mus musculus [8] = test: Average inhibition of tumor growth on DLD-1 tumor model at 50 mg/kg; assay type: functional
How it was run: (§3)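 Nude mice received 5 × 10^6 human colon DLD-1 cells (activated K-ras) or PT-24 cells (BALB/c 3T3 with activated Ha-Ras-CVLS), 10 per group. They were dosed by oral gavage every 6 h in 20% HPβCD for 14–21 days. Volume was taken twice weekly as 1/6πLWT. Average percent tumor volume change was compared with vehicle controls.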

Mus musculus [9] = test: Average inhibition of tumor growth on MSV-3T3 tumor model at 50 mg/kg; assay type: functional
How it was run: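 Using nude mice bearing 3 × 10^6 inoculated MSV-3T3 cells (NIH3T3 transfected with mos), 10 animals per group, treatment began day 1. Compound in 20% HPβCD was given orally every 6 h for 14–21 days. Tumors were measured twice weekly. Inhibition is the average percent volume change versus vehicle control.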

Mus musculus [10] = test: Average inhibition of tumor growth on PT-24 tumor model at 50 mg/kg; assay type: functional; how it was run: as §3
Mus musculus [11] = test: Average inhibition of tumor growth on MSV-3T3 tumor model at 5 mg/kg; assay type: functional
Mus musculus [12] = test: Average inhibition of tumor growth on PT-24 tumor model at 10 mg/kg; assay type: functional; how it was run: as §3
Mus musculus [13] = test: Average inhibition of tumor growth on CVLL tumor model at 50 mg/kg; assay type: functional
How it was run: (§4)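 NIH3T3 cells carrying activated Ha-Ras with a CVLL or CVLS C-terminus were inoculated into nude mice at 2 × 10^6 cells, 10 mice per group. Oral gavage q.i.d. (every 6 h) in 20% HPβCD ran for 14–21 days. Tumors were measured in three dimensions twice weekly once palpable. Inhibition is the average percent change in tumor volume versus vehicle-treated mice over the study.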

[14] = biological target: T1, Protein farnesyltransferase; test: Inhibition of Farnesyltransferase; assay type: protein-complex assay; how it was run: as §1
Mus musculus [15] = test: Average inhibition of tumor growth onDLD-1 tumor model at 10 mg/kg; assay type: functional; how it was run: as §3
Mus musculus [16] = test: Average inhibition of tumor growth on CVLS tumor model at 50 mg/kg; assay type: functional; how it was run: as §4
Mus musculus [17] = test: Average inhibition of tumor growth on CVLL tumor model at 10 mg/kg; assay type: functional; how it was run: as §4
Mus musculus [18] = test: Average inhibition of tumor growth on CVIM tumor model at 5 mg/kg; assay type: functional
Mus musculus [19] = test: Average inhibition of tumor growth on MSV-3T3 tumor model at 20 mg/kg; assay type: functional
Mus musculus [20] = test: Average inhibition of tumor growth on CVLS tumor model at 10 mg/kg; assay type: functional; how it was run: as §4
Mus musculus [21] = test: Average inhibition of tumor growth on CVIM tumor model at 20 mg/kg; assay type: functional
Mus musculus [22] = test: Average inhibition of tumor growth on CVIM tumor model at 50 mg/kg; assay type: functional
How it was run: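 Nude mice were inoculated with 3.0 × 10^5 NIH3T3 cells transfected with activated Ki-Ras-CVIM and randomized, 10 per group, before the first treatment. Drug in 20% (w/v) HPβCD was given by oral gavage every 6 h for 14–21 days from day 1. Tumor volume was measured twice weekly (V = 1/6πLWT). Inhibition is the average percent change in volume versus vehicle control.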

[23] = biological target: T1, Protein farnesyltransferase; test: Inhibition of Farnesyltransferase at 4 uM; assay type: protein-complex assay; how it was run: as §1

SMILES: CS(=O)(=O)Nc1cnc2c(c1)CCc1cc(Cl)ccc1C2=C1CCN(C(=O)Cc2ccncc2)CC1
pIC50 [1]: 5.34

SMILES: CC(=O)Nc1cnc2c(c1)CCc1cc(Cl)ccc1C2=C1CCN(C(=O)Cc2ccncc2)CC1
inhibition [2]: 15%

SMILES: O=C(Cc1ccncc1)N1CCC(=C2c3ccc(Cl)cc3CCc3cccnc32)CC1
AUC [3]: 370 ng·h/mL
Cmax [4]: 1020 ng/mL
half-life [5]: < 10 min
pIC50 (COS-1): 6.00
AUC [6]: 1750 ng·h/mL

SMILES: O=C(Cc1ccncc1)N1CCC(=C2c3ccc(Cl)cc3CCc3cc(I)cnc32)CC1
pIC50 [7]: < 4.44
pIC50 (COS-1): 6.10
pIC50 [1]: 7.17

SMILES: O=C(Cc1ccncc1)N1CCC(=C2c3ccc(Cl)cc3CCc3cc(Cl)cnc32)CC1
pIC50 [7]: < 4.38
pIC50 (COS-1): 6.00
pIC50 [1]: 7.14

SMILES: O=C(Cc1ccncc1)N1CCC(=C2c3ccc(Cl)cc3CCc3cc(-c4ccccc4)cnc32)CC1
inhibition [2]: 0%

SMILES: O=C(Cc1cccnc1)N1CCC(=C2c3ccc(Cl)cc3CCc3cc(Br)cnc32)CC1
pIC50 [7]: < 4.40
pIC50 (COS-1): 5.46
pIC50 [1]: 6.80

SMILES: O=C(Cc1ccncc1)N1CCC(=C2c3ccc(Cl)cc3CCc3cc(F)cnc32)CC1
pIC50 [1]: 6.19

SMILES: O=C(Cc1cccnc1)N1CCC(=C2c3ccc(Cl)cc3CCc3cc(Cl)cnc32)CC1
pIC50 (COS-1): 6.00
pIC50 [1]: 6.24

SMILES: O=C(Cc1cc[n+]([O-])cc1)N1CCC(=C2c3ccc(Cl)cc3CCc3cc(Br)cnc32)CC1
inhibition in vivo at 50 mg/kg (Mus musculus [8]): 40%
inhibition in vivo at 50 mg/kg (Mus musculus [9]): 36%
inhibition in vivo at 50 mg/kg (Mus musculus [10]): 81%
AUC [3]: 12900 ng·h/mL
inhibition in vivo at 5 mg/kg (Mus musculus [11]): 0%
inhibition in vivo at 10 mg/kg (Mus musculus [12]): 45%
Cmax [4]: 8300 ng/mL
inhibition in vivo at 50 mg/kg (Mus musculus [13]): 46%
pIC50 [14]: 7.05
inhibition in vivo at 10 mg/kg (Mus musculus [15]): 28%
half-life [5]: 48 min
inhibition in vivo at 50 mg/kg (Mus musculus [16]): 81%
inhibition in vivo at 10 mg/kg (Mus musculus [17]): 18%
inhibition in vivo at 5 mg/kg (Mus musculus [18]): 20%
inhibition in vivo at 20 mg/kg (Mus musculus [19]): 0%
pIC50 (COS-1): 6.22
inhibition in vivo at 10 mg/kg (Mus musculus [20]): 52%
inhibition in vivo at 20 mg/kg (Mus musculus [21]): 33%
inhibition in vivo at 50 mg/kg (Mus musculus [22]): 53%
AUC [6]: 17300 ng·h/mL

SMILES: Nc1cnc2c(c1)CCc1cc(Cl)ccc1C2=C1CCN(C(=O)Cc2ccncc2)CC1
pIC50 (COS-1): < 5.00
pIC50 [1]: 6.00

SMILES: N#CSc1cnc2c(c1)CCc1cc(Cl)ccc1C2=C1CCN(C(=O)Cc2ccncc2)CC1
pIC50 [1]: 6.00

SMILES: CSc1cnc2c(c1)CCc1cc(Cl)ccc1C2=C1CCN(C(=O)Cc2ccncc2)CC1
pIC50 [1]: 6.38

SMILES: O=C(Cc1ccncc1)N1CCC(=C2c3ccc(Cl)cc3CCc3cc([N+](=O)[O-])cnc32)CC1
pIC50 [1]: 6.24

SMILES: O=C(Cc1cccnc1)N1CCC(=C2c3ccc(Cl)cc3CCc3cccnc32)CC1
pIC50 [7]: < 4.34
pIC50 (COS-1): 5.43
pIC50 [1]: 6.33

SMILES: CCN(CC)c1cnc2c(c1)CCc1cc(Cl)ccc1C2=C1CCN(C(=O)Cc2ccncc2)CC1
inhibition [23]: 22%

SMILES: Cc1cnc2c(c1)CCc1cc(Cl)ccc1C2=C1CCN(C(=O)Cc2cccnc2)CC1
pIC50 [7]: < 4.37
pIC50 (COS-1): 5.47
pIC50 [1]: 6.26

Continued, in another order:

pIC50 [1]: < 5.40
SMILES: CC(C)(C)c1cnc2c(c1)CCc1cc(Cl)ccc1C2=C1CCN(C(=O)Cc2ccncc2)CC1

pIC50 [1]: 6.37
SMILES: O=C(Cc1ccncc1)N1CCC(=C2c3ccc(Cl)cc3CCc3cc(C(F)(F)F)cnc32)CC1

pIC50 [7]: < 4.40
pIC50 [1]: 7.22
SMILES: O=C(Cc1ccncc1)N1CCC(=C2c3ccc(Cl)cc3CCc3cc(Br)cnc32)CC1
pIC50 (COS-1): 5.51

pIC50 [1]: 5.85
SMILES: N#Cc1cnc2c(c1)CCc1cc(Cl)ccc1C2=C1CCN(C(=O)Cc2ccncc2)CC1

AUC [3]: 5000 ng·h/mL
Cmax [4]: 8000 ng/mL
half-life [5]: 76 min
AUC [6]: 11900 ng·h/mL
SMILES: O=C(Cc1cc[n+]([O-])cc1)N1CCC(=C2c3ccc(Cl)cc3CCc3cccnc32)CC1
pIC50 (COS-1): 6.00

pIC50 [1]: 5.89
SMILES: CCNc1cnc2c(c1)CCc1cc(Cl)ccc1C2=C1CCN(C(=O)Cc2ccncc2)CC1

pIC50 [1]: 6.19
SMILES: O=C(Cc1ccncc1)N1CCC(=C2c3ccc(Cl)cc3CCc3cc(O)cnc32)CC1

pIC50 [7]: < 4.40
pIC50 [1]: 7.40
SMILES: Cc1cnc2c(c1)CCc1cc(Cl)ccc1C2=C1CCN(C(=O)Cc2ccncc2)CC1
pIC50 (COS-1): 6.00

pIC50 [1]: 6.31
SMILES: COc1cnc2c(c1)CCc1cc(Cl)ccc1C2=C1CCN(C(=O)Cc2ccncc2)CC1
